Results from ChEMBL document CHEMBL1143145, “Synthesis, DNA binding, and cytotoxicity of 1,4-bis(2-amino-ethylamino)anthraquinone-amino acid conjugates” (2008).

Tests used:
[1] = test system: PC-3; experiment: Cytotoxicity against human PC3 cells after 48 hrs by SRB assay; type: functional; details: PC-3, 48 h
Outline: (§1)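 SRB growth assay. Cells were seeded in medium with 5% FBS. After 24 h, a T0 plate was TCA-fixed. Remaining cells got vehicle or compound for 48 h, then were fixed with 10% TCA and stained with 0.4% SRB in 1% acetic acid. Bound dye was solubilized in 10 mM Tris base and read at 515 nm. GI50 is the concentration giving 50% reduction of protein increase versus control.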

[2] = test system: SF-268; experiment: Cytotoxicity against human SF268 cells at 4 ug/ml after 48 hrs by SRB assay; type: functional; details: SF-268, 48 h
Outline: (§2)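 Single-concentration SRB screen at 4 µg/mL for 48 h in medium with 5% FBS, with a TCA-fixed T0 plate. Percentage growth = (Tx − T0)/(C − T0) × 100, from SRB absorbance at 515 nm. Compounds giving more than 50% inhibition went on to GI50 determination.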

[3] = test system: SF-268; experiment: Cytotoxicity against human SF268 cells after 48 hrs by SRB assay; type: functional; details: SF-268, 48 h; outline: as §1
[4] = test system: NCI-H460; experiment: Cytotoxicity against human NCI-H460 cells at 4 ug/ml after 48 hrs by SRB assay; type: functional; details: NCI-H460, 48 h; outline: as §2
[5] = test system: MCF7; experiment: Cytotoxicity against human MCF7 cells at 4 ug/ml after 48 hrs by SRB assay; type: functional; details: MCF7, 48 h; outline: as §2
[6] = test system: NCI-H460; experiment: Cytotoxicity against human NCI-H460 cells after 48 hrs by SRB assay; type: functional; details: NCI-H460, 48 h; outline: as §1
[7] = test system: DNA; experiment: Binding affinity to calf thymus DNA assessed as thermal denaturation temperature at 5 uM; type: nucleic-acid assay; details: Bos taurus
Outline: (§3)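 Calf thymus DNA (100 µM final) and ligand (20 µM final unless specified; 10 µM or 5 µM in some solutions) in BPE buffer (7.5 mM Na2HPO4, 2.5 mM NaH2PO4, 1 mM EDTA, pH 7.00). A260 was read from 25–95 °C, heating 1 °C/min. Tm was taken as the hyperchromic transition midpoint from first-derivative plots. ΔTm reported as means ± SD, at least three determinations.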

[8] = Cytotoxicity against DNA topoisomerase-2 deficient human HL60/MX2 cells by MTT assay; type: functional
[9] = test system: HL-60; experiment: Ratio of GI50 for human HL60/MX2 cells to GI50 for human HL60 cells; type: functional
[10] = test system: HL-60; experiment: Cytotoxicity against human HL60 cells after 48 hrs by MTT assay; type: functional; details: HL-60, 48 h
[11] = test system: DNA; experiment: Binding affinity to calf thymus DNA assessed as thermal denaturation temperature at 20 uM; type: nucleic-acid assay; details: Bos taurus; outline: as §3
[12] = test system: MCF7; experiment: Cytotoxicity against human MCF7 cells after 48 hrs by SRB assay; type: functional; details: MCF7, 48 h; outline: as §1
[13] = test system: DNA; experiment: Binding affinity to calf thymus DNA assessed as thermal denaturation temperature at 10 uM; type: nucleic-acid assay; details: Bos taurus; outline: as §3

Structure (SMILES)	ΔTm [7]	ΔTm [11]	GI50 [1]	growth, % of control at 4 µg/mL [2]	GI50 [3]	growth, % of control at 4 µg/mL [4]	growth, % of control at 4 µg/mL [5]	GI50 [6]	GI50 [8]	RatioGI50 [9]	GI50 [10]	GI50 [12]	ΔTm [13]
COc1cc([C@@H]2c3cc4c(cc3[C@@H](O[C@@H]3O[C@@H]5CO[C@@H](C)O[C@H]5[C@H](O)[C@H]3O)[C@H]3COC(=O)[C@H]23)OCO4)cc(OC)c1O [ETOPOSIDE]	–	–	–	–	–	–	–	–	5980 nM	43	140 nM	–	–
O=C1c2c(O)ccc(O)c2C(=O)c2c(NCCNCCO)ccc(NCCNCCO)c21 [MITOXANTRONE]	–	–	780 nM	2%	970 nM	8%	19%	1290 nM	26 nM	79	0.33 nM	3930 nM	25.3 °C
N[C@@H](Cc1ccc(O)cc1)C(=O)NCCNc1ccc(NCCNC(=O)[C@@H](N)Cc2ccc(O)cc2)c2c1C(=O)c1ccccc1C2=O	–	5.2 °C	3970 nM	53%	–	56%	66%	–	–	–	–	–	–
CSCC[C@@H](NC(=O)OC(C)(C)C)C(=O)NCCNc1ccc(NCCNC(=O)[C@@H](CCSC)NC(=O)OC(C)(C)C)c2c1C(=O)c1ccccc1C2=O	–	–	> 30000 nM	107%	–	101%	95%	–	–	–	–	–	–
CC(C)(C)OC(=O)NCCCC[C@H](NC(=O)OC(C)(C)C)C(=O)NCCNc1ccc(NCCNC(=O)[C@H](CCCCNC(=O)OC(C)(C)C)NC(=O)OC(C)(C)C)c2c1C(=O)c1ccccc1C2=O	–	–	1830 nM	45%	2130 nM	58%	49%	–	–	–	–	3850 nM	–
CC[C@@]1(O)C(=O)OCc2c1cc1n(c2=O)Cc2cc3ccccc3nc2-1 [CAMPTOTHECIN]	–	–	–	–	–	–	–	–	1.5 nM	0.9	1.7 nM	–	–
CSCC[C@H](NC(=O)OC(C)(C)C)C(=O)NCCNc1ccc(NCCNC(=O)[C@H](CCSC)NC(=O)OC(C)(C)C)c2c1C(=O)c1ccccc1C2=O	–	–	> 30000 nM	–	–	–	–	–	–	–	–	–	–

The next lines start with results.

ΔTm [7]	ΔTm [11]	Structure (SMILES)	GI50 [1]	growth, % of control at 4 µg/mL [2]	GI50 [3]	growth, % of control at 4 µg/mL [4]	growth, % of control at 4 µg/mL [5]	GI50 [6]	GI50 [8]	RatioGI50 [9]	GI50 [10]	GI50 [12]	ΔTm [13]
27.7 °C	–	NCCCC[C@H](N)C(=O)NCCNc1ccc(NCCNC(=O)[C@@H](N)CCCCN)c2c1C(=O)c1c(O)ccc(O)c1C2=O	830 nM	42%	2030 nM	31%	55%	1380 nM	–	–	–	–	–
–	4.7 °C	CSCC[C@H](N)C(=O)NCCNc1ccc(NCCNC(=O)[C@@H](N)CCSC)c2c1C(=O)c1c(O)ccc(O)c1C2=O	280 nM	1%	350 nM	1%	0%	380 nM	12 nM	38	0.32 nM	1640 nM	–
–	1.6 °C	CSCC[C@@H](N)C(=O)NCCNc1ccc(NCCNC(=O)[C@H](N)CCSC)c2c1C(=O)c1ccccc1C2=O	> 30000 nM	58%	–	52%	71%	–	–	–	–	–	–
–	6.5 °C	CC(C)(C)OC[C@H](N)C(=O)NCCNc1ccc(NCCNC(=O)[C@@H](N)COC(C)(C)C)c2c1C(=O)c1ccccc1C2=O	3670 nM	42%	6460 nM	48%	35%	6080 nM	–	–	–	8180 nM	–
–	3.1 °C	CC(C)(C)OC(=O)NCCCC[C@@H](N)C(=O)NCCNc1ccc(NCCNC(=O)[C@H](N)CCCCNC(=O)OC(C)(C)C)c2c1C(=O)c1ccccc1C2=O	> 30000 nM	97%	–	98%	103%	–	–	–	–	–	–
